PMC8413131 (Oncogene, 2021)

What was measured:
CWR22Rv1 cells = experiment: Cell growth assay; assay type: cell-based; conditions: for cell growth, 3 days: CWR22Rv1, FBS, 5 μM Abi, 20 μM Enza, 20 μM Apal, 0.25-1.0 μM ARVibs, Fig.4A-4B
C4-2B MDVR cells = experiment: Cell growth assay; assay type: cell-based; conditions: for cell growth, 3 days: FBS, 5 μM Abi, 20 μM Enza, 20 μM Apal, 0.25-1.0 μM ARVibs, Fig.4A-4B
[1] = system: AR-V7 and AR mutants (T878A, K581R, V716M, L702H); experiment: PSA luciferase reporter, AR-V7 and AR mutants in 293 cells; assay type: cell-based; conditions: FBS conditions, 16 hours, Fig.2G
Method in brief: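 293 cells in FBS medium transfected with vector, AR-V7 or mutant AR (T878A, K581R, L702H, V716M) plus a PSA promoter–luciferase plasmid. Then exposed to anti-androgens or test compound for 16 h before luciferase read-out. Mean ± SD of three independent experiments.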

VCaP xenografts = experiment: Relapsed VCaP tumor model, combination with Enza; assay type: in vivo, mice; conditions: relapsed VCaP tumors
wild-type AR (WT-AR) = experiment: PSA luciferase reporter, WT-AR in 293 cells; assay type: cell-based; conditions: FBS conditions, 16 hours, Fig.2G
AR = experiment: Western blot of AR expression in CWR22Rv1 cells; assay type: cell-based; conditions: 1 μM, 16 hours
CWR22Rv1 xenografts = experiment: CWR22Rv1 tumor xenografts in SCID mice; assay type: in vivo; conditions: 25 mg/Kg i.p., Supplementary Fig.6B
Method in brief: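 C.B17 SCID males, 4–5 weeks old, given 3 million CWR22Rv1 cells mixed 1:1 with matrigel s.c. in flank. Randomized at 50–100 mm3 tumor volume. Test compound 25 mg/kg i.p. vs vehicle (15% Cremophor EL, 82.5% PBS, 2.5% DMSO, i.p.). Calipers twice weekly; volume = L×W×W×0.52. Tumors, liver and kidney harvested and weighed after 3 weeks; liver and kidney H&E stained.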

LuCaP 35CR xenografts = experiment: LuCaP35CR PDX model, oral administration; assay type: in vivo, mice; conditions: 150 mg/Kg p.o.
[2] = ref [20], [21]; cited from earlier work

What does the source list for `C[C@]12CC[C@H](O)CC1=CC[C@@H]1[C@@H]2CC[C@]2(C)C(c3cccnc3)=CC[C@@H]12` [Abi, abiraterone]?
cell growth, 3 days (CWR22Rv1 cells): resistant; cell growth, 3 days (C4-2B MDVR cells): resistant

Which “cell growth, 3 days” value (CWR22Rv1 cells) does the source give for `CNC(=O)c1ccc(N2C(=S)N(c3cnc(C#N)c(C(F)(F)F)c3)C(=O)C23CCC3)cc1F` [Apal, apalutamide] here?
Its value is “resistant”.

What about the “cell growth, 3 days” value (C4-2B MDVR cells) of the same compound?
The value was “resistant”.

And the “transcriptional activity mediated by AR-V7 and AR mutants” value [1]?
The value was “could not suppress”.

Which “cell growth, 3 days” value (CWR22Rv1 cells) does the source give for `CNC(=O)c1ccc(N2C(=S)N(c3ccc(C#N)c(C(F)(F)F)c3)C(=O)C2(C)C)cc1F` [Enza, enzalutamide] here?
Its value is “resistant”.

What about the “cell growth, 3 days” value (C4-2B MDVR cells) of the same compound?
Its value is “resistant”.

What about the “tumor PSA expression (mouse serum), single treatment” value (VCaP xenografts; Fig.6F) of the same compound?
The value was “slightly, but insignificantly, suppressed”.

And the “tumor growth, single treatment” value (VCaP xenografts; Enza 20 mg/Kg p.o., ARVib-7 75 mg/Kg orally, Fig.6C-6E)?
Its value is “insignificantly inhibited”.

And the “transcriptional activity mediated by AR-V7 and AR mutants” value [1]?
The value was “could not suppress”.

Which results are given for `CC(O)(CS(=O)(=O)c1ccc(F)cc1)C(=O)Nc1ccc(C#N)c(C(F)(F)F)c1` (centres unmarked) [bicalutamide]?
WT-AR transcriptional activity (wild-type AR (WT-AR)): suppress; transcriptional activity mediated by AR-V7 and AR mutants [1]: could not suppress

For `O=C(Nc1ccc([N+](=O)[O-])cc1Cl)c1cc(Cl)ccc1O` [niclosamide], which “inhibition of AR expression” value (AR; dose series, Fig.1C left) is on record?
Its value is 84.42%.

And the “inhibition of AR expression” value (AR; western blot, Fig.1B)?
Its value is 89.73%.

And the “enhancement of Enza treatment (cell growth)” value (CWR22Rv1 cells; CWR22Rv1, 0.5 μM with 20 μM Enza, 3 days, Fig.6A)?
Its value is “profoundly enhanced”.

And the “enhancement of Enza treatment (cell growth)” value (C4-2B MDVR cells; 0.25 μM with 20 μM Enza, 3 days, Supplementary Fig.6E)?
Its value is “profoundly enhanced”.

And the mouse body weight (CWR22Rv1 xenografts)?
The mouse body weight was “did not affect”.

And the “suppression of tumor growth / tumor volume compared to vehicle control” value (LuCaP 35CR xenografts; Fig.5C)?
Its value is 50%.

And the “tumor PSA expression (mouse serum)” value (LuCaP 35CR xenografts; Fig.5F)?
Its value is “slightly suppressed”.

And the bioavailability [2]?
The bioavailability was ~ 10%.
